Most compounds without a hit are left out; they make up all but 2.3% or so of the library.
TRPC6 inhibitor: inhibitors of mouse TRPC6 channel; Q61143; HEK293-TRPC6, membrane potential dye, ACh-evoked depolarization; hits give low values; B-score at 10 µM; 1.1% of 310,000 active;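 active = B-score under library mean minus 3 SD, initial fluorescence not abnormally high, positive integrated signal ratio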;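 also: B-score derived from integrated fluorescence ratio over the kinetic read; more negative B-score means stronger inhibition of depolarization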
TRPC4 potent: TRPC4 (mouse) allosteric potentiation. Q9QUQ5. HEK293 TRPC4beta/mu-opioid, DAMGO EC20, Fluo-4 Ca2+ flux; hits give high values. B-score at 10 µM. 0.42% of 310,000 active. AID 2227;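 active = B-score of calcium response area above 5 SD of library B-scores, with initial fluorescence ratio within 5 SD of library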;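 also: B-score of integrated fluorescence ratio over time as area under calcium response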
TRPC4 block: TRPC4 (mouse) channel inhibition; HEK293 TRPC4beta/mu-opioid, DAMGO-evoked Fluo4 calcium flux; hits give low values; B-score at 10 µM; 0.39% of 300,000 active; AID 2247;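 active = B-score over 3 SD under the library average, no early fluorescence shift, positive overall ratio signal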
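Assay system – HEK293 line stably carrying TRPC4beta and mu-opioid receptor · Doses – single dose · Detection – Fluo4 calcium-dye fluorescence, kinetic read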
TRPC6 activator: activators of mouse TRPC6 channel | 0.13% of 310,000 active | B-score at 10 µM | HEK293-TRPC6 membrane potential dye fluorescence; hits give high values | Q61143;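 active = B-score of the integrated fluorescence ratio above library mean plus 3 SD, and starting fluorescence ratio within library mean plus 5 SD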;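 also: higher score means more depolarization so channel activation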
TRPC4 act: activators of mouse TRPC4 channel | Q9QUQ5 | HEK293 TRPC4beta/mu-opioid, Fluo4 calcium fluorescence; hits give high values | B-score at 10 µM | 0.49% of 310,000 active;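 active = B-score above 5 SD of library B-scores, and initial fluorescence ratio not above library mean plus 5 SD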;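 also: positive B-score marks a calcium rise read as TRPC4 activation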
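Material: HEK293 stable line with TRPC4beta plus mu-opioid receptor; technique: Fluo4 calcium-sensitive dye fluorescence, kinetic, 1 Hz baseline; timing: Fluo4 dye loading 45 min at room temperature, 110 s recording; controls: assay buffer as low control, maximal DAMGO as high control; read-out: integrated baseline-normalised fluorescence ratio, converted to per-well B score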
TRPC4 spec 2: mouse TRPC4 off-target activity of TRPC6 inhibitors, second screen; inhibition, % at 10 µM; shares compounds with TRPC6 inhibitor; AID 2776; HEK293 TRPC4/MOR, membrane potential dye fluorescence; channel activated by saturating DAMGO dose; 42% of 920 active;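 active = compounds whose fluorescence signal differed from control wells by over 3 SD, either direction, in both duplicate plates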
TRPC4 spec: tests whether TRPC6 inhibitors also affect mouse TRPC4; shares compounds with TRPC6 inhibitor; HEK293 TRPC4/mu-opioid, membrane potential fluorescence; activity change, negative = inhibition, % at 10 µM; 61% of 920 active; AID 2777;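 active = rise or fall in signal beyond 3 SD of buffer-only wells in both replicate plates, either sign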;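 also: integrated kinetic ratio of fluorescence range over baseline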
HEK293 MPD ctr 2-1: second counter-screen for TRPC6 inhibitors: parental HEK293 cells; shares compounds with TRPC6 inhibitor; parental HEK293 membrane potential dye fluorescence; maximal acetylcholine challenge after compound addition; AID 2779; 31% of 920 active; signal change vs control, % at 10 µM;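 active = membrane potential signal moving either way by over 3 SD of the maximum-effect control, in both duplicate plates, meaning non-specific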
HEK293 MPD ctr-1: counter-screen for TRPC6 inhibitors: effect in parental HEK293 cells; shares compounds with TRPC6 inhibitor; parental HEK293 membrane potential dye fluorescence; membrane potential signal change, % at 10 µM; 60% of 920 active; AID 2780;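 active = membrane potential signal shifting up or down by more than 3 SD of buffer-only wells, on both duplicate plates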
HEK293 MPD ctr-2: counter-screen for TRPC6 modulators: effect in parental HEK293 cells; shares compounds with TRPC6 inhibitor; membrane potential dye fluorescence; membrane potential signal change, % at 10 µM; 51% of 2,400 active;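 active = membrane potential signal moves up or down beyond 5 SD from buffer-only wells, on both duplicate plates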
HEK293 MPD ctr 2-2: parental HEK293 nonspecific activity of TRPC6 modulators, second screen | shares compounds with TRPC6 inhibitor | membrane potential dye fluorescence; after compound, maximal acetylcholine stimulation | inhibition, % at 10 µM | 14% of 2,400 active | AID 488926;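 active = membrane potential signal drops by more than 5 SD from the mean control signal, in both duplicate plates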;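 also: plate controls were acetylcholine ECmax control wells for no effect and buffer only wells for full effect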
TRPC4/MOR mod: selectivity of TRPC6 modulators against mouse TRPC4. shares compounds with TRPC6 inhibitor. AID 488927. HEK293 TRPC4/mu-opioid, membrane potential fluorescence. 69% of 2,400 active. percent change from control (negative = decrease, positive = increase), % at 10 µM;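 active = membrane potential signal moved up or down beyond 5 SD of buffer control wells, in both duplicate plates, actives on both sides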;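 also: plate controls were assay buffer wells for no effect and DAMGO maximal-effect wells for full effect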
TRPC4/MOR inh 2: second selectivity test of TRPC6 modulators against mouse TRPC4. shares compounds with TRPC6 inhibitor. 55% of 2,400 active. HEK293 TRPC4/mu-opioid, membrane potential dye fluorescence; stimulated with maximal-effect DAMGO. AID 488928. inhibition, % at 10 µM;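 active = drop in membrane potential signal beyond 5 SD of the control wells in both duplicate plates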;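 also: TRPC4 counter screen for TRPC6 hits run under conditions tuned for TRPC6 not TRPC4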
TRPC6 block conf: confirmation of mouse TRPC6 inhibitors; inhibition, % at 10 µM; shares compounds with TRPC6 inhibitor; HEK293-TRPC6, membrane potential dye, ACh-evoked depolarization; AID 488960; 43% of 3,300 active;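 active = fluorescence ratio falls more than 5 SD below the full-stimulation control mean, in both duplicate runs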;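 also: integrated fluorescence ratio of peak minus minimum over baseline after agonist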
TRPC6 act conf: mouse TRPC6 activator confirmation; shares compounds with TRPC6 inhibitor; HEK293-TRPC6 membrane potential dye fluorescence, FDSS; activation, % at 10 µM; 11% of 2,800 active; AID 488961;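 active = ratio signal rise beyond 5 SD above unstimulated control wells' mean, seen in both duplicate runs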;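 also: plate controls were buffer EC0 wells for no effect and acetylcholine ECmax response for full effect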
Numbers without * were called inactive; i = inactive; · = no result shown.

SMILES	TRPC6 inhibitor	TRPC4 potent	TRPC4 block	TRPC6 activator	TRPC4 act	HEK293 MPD ctr-2	HEK293 MPD ctr 2-2	TRPC4/MOR mod	TRPC4/MOR inh 2	TRPC6 block conf	TRPC6 act conf	others
N=c1n(CC(=O)c2cccs2)c2ccccc2n1Cc1ccccc1	-9.7*	i	i	i	i	·	·	·	·	65%*	i	TRPC4 spec 2=33%*;TRPC4 spec=i;HEK293 MPD ctr 2-1=i;HEK293 MPD ctr-1=2.0%*
Cc1nnc(-c2ccccc2)c(=O)n1/N=C/c1c(O)ccc2ccccc12	-7.3*	i	i	i	i	·	·	·	·	80%*	·	TRPC4 spec 2=68%*;TRPC4 spec=23%*;HEK293 MPD ctr 2-1=-242%*;HEK293 MPD ctr-1=8.7%*
O=C(NC1CCCC1)C(c1cccnc1)N(Cc1ccccc1F)C(=O)c1csnn1 (centres undefined)	i	i	i	i	i	·	·	·	·	·	·
O=C(NC1CC1)c1c[nH]c2ccc(S(=O)(=O)Nc3cccc(C(F)(F)F)c3)cc2c1=O	-5.2*	i	i	i	i	i	i	i	i	i	·
C=CCOc1ccccc1/C=N/NC(=O)Cc1ccc(C)cc1	i	i	i	i	i	·	·	·	·	·	·
Oc1ccc(Br)cc1C1Nc2ccccc2S1 (centres undefined)	i	i	i	i	i	·	·	·	·	·	·
Cc1ccc2nc(C)cc(Nc3ccc4c(c3)OCCO4)c2c1	-6.3*	i	-8*	i	i	-72%*	i	i	67%*	64%*	i
CCOC(=O)c1c(CSc2ccc(C)cc2)n(C)c2cc(Br)c(O)c(CN(C)C)c12	-5.9*	i	i	i	i	i	i	i	64%*	47%*	i
CN(C)C/C=C/C(O)(c1ccccc1)c1ccccc1	-7.6*	i	i	i	i	·	·	·	·	61%*	i	TRPC4 spec 2=i;TRPC4 spec=i;HEK293 MPD ctr 2-1=i;HEK293 MPD ctr-1=1.3%*
O=C(Nc1cccc(S(=O)(=O)C(F)F)c1)c1ccc(Cl)c(S(=O)(=O)N2CCOCC2)c1	-6.1*	i	i	i	i	i	i	i	i	i	i
O=C(CCCc1ccccc1)NCc1ccc(F)cc1	i	i	i	i	i	·	·	·	·	·	·
CC[n+]1c(/C=C(\C)SC)sc2ccccc21	-10*	i	i	i	i	-262%*	82%*	-42%*	58%*	56%*	i
CCNc1ccc2noc3c2c1C(=O)c1ccccc1-3	-5.8*	i	i	i	i	231%*	108%*	-282%*	144%*	70%*	i
COc1cccc(CN2CCNC(=O)C2CC(=O)N(C)C2CCCCC2)c1OC (centres undefined)	i	i	i	i	i	·	·	·	·	·	·
CCOC(=O)c1c(C)n(C)c2ccc(O)c(CN3CCCCC3)c12	-8*	i	i	i	i	-172%*	i	-30%*	59%*	66%*	i
CNC(=S)N(CCc1c(C)[nH]c2ccc(Cl)cc12)Cc1cccnc1	i	i	i	i	i	·	·	·	·	·	·
COC(=O)c1ccc(COC(=O)CNC(=O)c2cccs2)cc1	-6.2*	i	i	i	i	i	i	-8.0%*	i	i	i
Cc1cc(C)cc(N(C(=O)c2csnn2)C(C(=O)NC2CCCC2)c2ccccn2)c1 (centres undefined)	i	i	i	i	i	·	·	·	·	·	·
Cc1nnc2ccc(-c3cccc(NC(=O)c4ccc(Cl)nc4)c3)nn12	-5.8*	i	i	i	i	i	i	-16%*	37%*	48%*	i
CC1Cc2ccccc2N1C1=CC(=O)CCC1 (centres undefined)	i	i	i	i	i	·	·	·	·	·	·
Cc1cc(/C=C2\NC(=S)N(C)C2=O)ccc1N1CCCC1	i	i	i	34*	49*	i	i	132%*	i	i	33%*
O=C(NCc1ccccc1)c1c[nH]c2ccc(S(=O)(=O)Nc3ccc4c(c3)OCCO4)cc2c1=O	-5.2*	i	i	i	i	i	i	i	i	i	i
CCN1CCN(c2ncc(C(=O)Nc3c(F)cc(F)cc3Br)c3ccccc23)CC1	i	i	i	i	i	·	·	·	·	·	·
Cc1cc(C=O)c(C)n1-c1ccc(Oc2ccc([N+](=O)[O-])cn2)cc1	i	i	i	i	i	·	·	·	·	·	·
NNC(=O)CN1C(c2ccccc2Br)=Nc2ccc(Br)cc2C1c1ccccc1 (centres undefined)	i	i	i	i	i	·	·	·	·	·	·
CN(CC(=O)OCC(=O)c1c(N)n(C)c(=O)n(C)c1=O)S(=O)(=O)c1ccc(Cl)cc1	i	i	i	i	i	·	·	·	·	·	·
CC(=C1C(=O)c2ccccc2C1=O)N1CCN(Cc2ccccc2)CC1	i	i	i	i	i	·	·	·	·	·	·
CCOc1ccc2nc(C)cc(Nc3ccc4c(c3)OCCO4)c2c1	-9.8*	i	i	i	i	·	·	·	·	i	i	TRPC4 spec 2=i;TRPC4 spec=-13%*;HEK293 MPD ctr 2-1=i;HEK293 MPD ctr-1=-178%*
CC(CCc1ccccc1)NC(=O)CN1C(=O)NC2(CCCCC2)C1=O (centres undefined)	i	i	i	i	i	·	·	·	·	·	·

Assay outcomes: PubChem, Johns Hopkins Ion Channel Center
